Our source for the EC50 and Ki values is paper PMC6937391 (Leukemia research, 2019).

For one experiment, the system named is Mino cells. Put plainly: Cell viability assay. It counts as cell-based. To be noted: Homo sapiens, 24 h, read-out: EC50 (cell viability). Summed up:
(§1)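 Cells kept in RPMI 1640 with 10% heat-inactivated FBS and penicillin/streptomycin at 37°C, 5% CO2. Plated 24 h before a 24 h exposure to test compound diluted from DMSO stock; vehicle controls got 1% DMSO. CellTiter-Glo added, equilibrated 5 min at 37°C, luminescence read at 470 nm (1 s). Survival as % of untreated control; EC50 from 3- or 4-parameter nonlinear regression.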

For the next experiment, the system named is MM.1S BzR cells. Put plainly: Cell viability assay. It counts as cell-based. To be noted: Homo sapiens, MM1.S, 24 h, read-out: EC50 (cell viability).
In a further experiment the test system is U266 cells. Put plainly: Cell viability assay. The class given is cell-based. The settings on record: Homo sapiens, U-266, 24 h, read-out: EC50 (cell viability). Summed up:
as §1

The next experiment deals with Granta BzR cells. Put plainly: Cell viability assay. The class given is cell-based. The settings on record: 24 h, read-out: EC50 (cell viability).
In experiment [1] the target is C-L (β1) proteasomal sub-catalytic activity (Homo sapiens, UniProt P28072). As to the kind of experiment: Cell-based proteasome activity assay. To be noted: Ki50 C-L (β1), 24 h treatment.
The test system of the next experiment is Granta cells. Put plainly: Cell viability assay. The class given is cell-based. To be noted: 24 h, read-out: EC50 (cell viability). Summed up: as §1
For another experiment, the system named is Mino BzR cells. As to the kind of experiment: Cell viability assay. It counts as cell-based. To be noted: Homo sapiens, 24 h, read-out: EC50 (cell viability).
Experiment [2] concerns the target T-L (β2) proteasomal sub-catalytic activity (Homo sapiens, UniProt Q99436). Put plainly: Cell-based proteasome activity assay. To be noted: Ki50 T-L (β2), 24 h treatment.
The next experiment deals with MM.1S cells. Put plainly: Cell viability assay. The settings on record: Homo sapiens, MM1.S, 24 h, read-out: EC50 (cell viability). It counts as cell-based. The gist of the method:
as §1

The next experiment relates to U266 BzR cells. Put plainly: Cell viability assay. It counts as cell-based. The settings on record: Homo sapiens, U-266, 24 h, read-out: EC50 (cell viability).

As to `CC(C)C[C@H](NC(=O)CNC(=O)c1cc(Cl)ccc1Cl)B(O)O` [IXA, ixazomib], the EC50 (commonly the concentration needed to bring the measured effect to its halfway point) in the experiment on Mino cells amounted to 97.6 ± 4.6 nM; in the experiment with MM.1S BzR cells, 449 ± 23 nM; in the experiment with U266 cells, 34.7 ± 2.1 nM; in the experiment on Granta BzR cells, 774 ± 150 nM; in the experiment with Granta cells it was 147 ± 12 nM; in the experiment on Mino BzR cells it was 336 ± 30 nM. Also, the EC50 was 25.5 ± 0.9 nM with MM.1S cells and 169 ± 15 nM in the experiment on U266 BzR cells. Further, the Ki (usually a dissociation constant, usually derived from enzyme kinetics or from competition with a known ligand) in experiment [1] (ARD cells) came to 19.6 ± 8.32 nM; in [1] (MM.1R cells), 7.41 ± 1.59 nM; in experiment [1] (U266 cells) it was 16.1 ± 4.01 nM; in experiment [2] (ARD cells), 92.8 ± 19.1 nM; in experiment [2] (MM.1R cells), 29.3 ± 7.83 nM; in experiment [2] (U266 cells) it was 74.9 ± 16.8 nM.
`CC(C)C[C@H](NC(=O)[C@H](Cc1ccccc1)NC(=O)c1cnccn1)B(O)O` [BTZ, bortezomib]: the EC50 amounted to 10 ± 0.4 nM with Mino cells; 28.4 ± 0.6 nM in the experiment on MM.1S BzR cells; 2.7 ± 0.2 nM with U266 cells; 51.5 ± 9.3 nM in the experiment on Granta BzR cells; 14.9 ± 1.6 nM with Granta cells; 23.4 ± 1.1 nM in the experiment on Mino BzR cells. For the same compound, the EC50 in the experiment on MM.1S cells turned out to be 2.31 ± 0.03 nM; in the experiment on U266 BzR cells it was 14.1 ± 2 nM.
In the case of `CC(C)C[C@H](NC(=O)[C@H](CCc1ccccc1)NC(=O)CN1CCOCC1)C(=O)N[C@@H](Cc1ccccc1)C(=O)N[C@@H](CC(C)C)C(=O)[C@@]1(C)CO1` [CAR, carfilzomib], the EC50 in the experiment with Mino cells came to 6.3 ± 0.3 nM; in the experiment with MM.1S BzR cells it was 27.7 ± 1.6 nM; in the experiment with U266 cells, 6.9 ± 0.5 nM; with Granta BzR cells it was 24.2 ± 1.4 nM; in the experiment on Granta cells it was 11.7 ± 0.3 nM; in the experiment with Mino BzR cells it was 20.7 ± 0.7 nM. For the same compound, the EC50 in the experiment on MM.1S cells came out at 5.5 ± 0.2 nM; in the experiment with U266 BzR cells, 10.9 ± 1.4 nM.
